Source: PubChem BioAssay (The Scripps Research Institute Molecular Screening Center)
Hits are enriched below; roughly 3% of the tested compounds scored in any of these assays.
TAAR1 ag: human TAAR1 agonism; activation, % at 3 µM; CHO RD-HGA16 TAAR1, Fluo-8 calcium fluorescence; vehicle wells 0%, saturating PEA agonist 100%; 360,000 compounds, 0.99% hits; Q96RJ0;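 active means activation above the mean activation of all test compounds in the run plus 3 SD, cut at about 38% in these data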
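test system = CHO RD-HGA16 cells carrying human TAAR1 plus Gα16 | schedule = 17-24 h seeding, 75 min 37 °C dye, 30 min RT | compound dosing = 3 µM single concentration | control set = DMSO and PEA EC100 | replicates = n 1 | signal = Fluo-8 fluorescence, 5 s baseline then 140 s kinetic read | measure = percent activation vs PEA EC100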
M4 ag: agonists of human muscarinic M4 receptor (CHRM4); CHO-K1 hM4/Gqi5, Fluo-8 calcium fluorescence; vehicle 0%, full acetylcholine response 100%; activation, % at 3 µM; 360,000 compounds, 0.14% hits; P08173;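 active means activation above the run mean over all test wells plus 3 SD, cut at about 32% in these data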;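 further: peak over basal fluorescence ratio per well then scaled between controls; 0% = DMSO wells and 100% = acetylcholine at EC100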
Target sequence (P08173 whole entry, looked up): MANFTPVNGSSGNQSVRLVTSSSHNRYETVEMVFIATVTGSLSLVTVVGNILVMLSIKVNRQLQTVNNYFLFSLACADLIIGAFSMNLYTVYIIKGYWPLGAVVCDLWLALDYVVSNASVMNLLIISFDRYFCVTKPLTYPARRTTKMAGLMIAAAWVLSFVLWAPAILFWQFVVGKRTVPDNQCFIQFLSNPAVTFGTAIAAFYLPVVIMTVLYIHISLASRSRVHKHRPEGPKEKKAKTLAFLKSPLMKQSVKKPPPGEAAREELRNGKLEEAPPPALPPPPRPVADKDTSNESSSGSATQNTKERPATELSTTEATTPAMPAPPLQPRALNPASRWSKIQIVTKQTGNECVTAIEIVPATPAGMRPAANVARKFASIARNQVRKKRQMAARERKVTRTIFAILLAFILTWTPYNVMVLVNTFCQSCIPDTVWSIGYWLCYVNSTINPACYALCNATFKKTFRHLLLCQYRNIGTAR
CHRM4 PAM: potentiates acetylcholine response at human M4 receptor; P08173; CHO-K1 hM4/Gqi5, Fluo-8 calcium fluorescence, ACh EC20; 0% = ACh EC20, 100% = maximal ACh; 360,000 compounds, 0.4% hits; activation, % at 3 µM;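 active means activation above its plate's cutoff, the mean activation of sample wells plus 3 SD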
TAAR1 antagonist: antagonists of human TAAR1 | inhibition, % at 3 µM | 360,000 compounds, 1.5% hits | CHO RD-HGA16 TAAR1, Fluo-8 calcium fluorescence, antagonist | Q96RJ0;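 active means inhibition above a per-plate cutoff, the mean inhibition of test compounds on that plate plus 3 SD, cut at about 49% in these data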;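 further: 0% = DMSO plus EC80 beta-PEA response and 100% = DMSO alone without agonist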
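Assay system: CHO-derived RD-HGA16 cells stably expressing human TAAR1 plus Gα16. Timing: 140 s kinetic read after compound, 140 s after agonist. Technique: kinetic Fluo-8 calcium fluorescence measurement. Measure: % inhibition of agonist calcium response.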
M4 antag: blocks acetylcholine activation of human M4 receptor; AID 624125; 360,000 compounds, 0.73% hits; P08173; CHO-hM4 cells, ACh EC80, Fluo-8 calcium fluorescence; inhibition, % at 3 µM;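 active means inhibition above its plate's cutoff, the mean inhibition of sample wells plus 3 SD, cut at about 27% in these data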;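 further: 0% = acetylcholine EC80 with DMSO and 100% = DMSO without agonist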
An asterisk follows results filed as active; · = no result shown.

SMILES | TAAR1 ag | M4 ag | CHRM4 PAM | TAAR1 antagonist | M4 antag
Cc1cc(Nc2cccc(Cl)c2)nc(N2CCOCC2)n1 | 6.3 | -0.1 | -2.1 | -22.6 | -4.7
O=C(CN1C(=O)NC2(CCCC2)C1=O)NNC(=O)c1ccc(Br)cc1 | 1.4 | 1.1 | 24.6* | -27.4 | -15.9
CCCCCCCCN1C(=O)[C@@H](CC(=O)N2CCCCC2)C[C@@]2(C(=O)OC)C1=C[C@H](C(C)(C)C)O[C@@H]2C | -1.5 | · | · | -23.8 | ·
CC1CCN(c2ccccc2NC(=O)c2ccc(C#N)cc2F)CC1 | 3.2 | -0.5 | 23.2* | -31.0 | -1.5
CC1(C(=O)Nc2ccc3c(c2)OCCO3)CN(S(C)(=O)=O)CC(=O)N1Cc1cccs1 (stereo unspecified) | -0.8 | 3.9 | 5.0 | 21.4 | -12.1
CC[C@H](C)[C@H](NC(N)=O)C(=O)Nc1ccc(S(=O)(=O)NC(C)C)cc1 | 3.3 | 0.5 | -4.7 | -10.2 | 29.8*
C/C(=N\NC(=O)CO/N=C(\C)c1cccs1)c1ccc(N)cc1 | -1.0 | 0.8 | 11.6 | 4.2 | 28.6*
c1ccc(Cc2noc(CN3CCCN(C4Cc5ccccc5C4)CC3)n2)cc1 | 5.9 | 15.1 | -28.2 | -20.0 | 51.1*
O=C1NC(=S)N/C1=C/c1cccc2ccccc12 | 0.6 | -0.2 | 5.4 | -6.4 | -15.6
CC(=O)c1ccccc1OC(=O)c1ccco1 | 5.3 | 0.8 | 22.9* | 2.1 | -13.0
O=C(C[n+]1cc(-c2ccccc2)n2c1CCC2)c1cccs1 | 10.3 | -0.1 | -4.8 | -7.8 | 1.9
COc1ccc(C2c3ccc(O)cc3Oc3ncn(CCN4CCOCC4)c(=N)c32)cc1OC (stereo unspecified) | -0.2 | 1.0 | -5.5 | -15.7 | 11.3
CC(C)CC1C(=O)N(Cc2cn(CC3CCCCC3)nn2)CCS(=O)(=O)N1Cc1ccc(-c2cccc(CO)c2)cc1 (stereo unspecified) | 2.8 | 8.6 | -8.4 | 23.8 | 16.8
CC(C)CN(C(=O)COC(=O)/C=C/c1ccc(Cl)c(Cl)c1)c1c(N)n(Cc2ccccc2)c(=O)[nH]c1=O | 4.0 | 1.2 | 6.3 | -17.5 | -4.5
COC(=O)[C@]12CCCCC=C1N(Cc1ccc3c(c1)OCO3)C(=O)[C@H](CC(=O)N1CCC(c3ccccc3)CC1)C2 | 0.7 | 13.0 | -11.7 | 56.4* | 17.2
CCOC(=O)Cc1csc(SCC(=O)Nc2cc(Cl)ccc2Oc2ccccc2)n1 | 16.8 | 7.9 | -10.0 | 87.5* | 44.7*
COc1ccccc1CCNC(=O)C(=O)NCC1OCCN1S(=O)(=O)c1cc(F)ccc1F (stereo unspecified) | 37.6* | 4.0 | 0.4 | -1.6 | -2.8
N#Cc1ccc(CN2CCN(C(=O)C3CC(=O)N(c4ccc5c(c4)OCCO5)C3)CC2)cc1 (stereo unspecified) | 2.1 | 2.4 | 0.9 | 2.3 | -1.4
CCn1nnnc1SCC(=O)Nc1ccc(OCc2ccccc2)cc1 | 7.6 | 2.1 | 27.1* | 5.9 | -6.8
O=C(Nc1ccccc1)N1CCC(c2ccccc2)C1 (stereo unspecified) | 8.4 | 0.9 | 10.9 | -6.7 | 5.7
CC1(C(=O)NS(=O)(=O)c2ccccc2C(F)(F)F)CCN1C(=O)CCc1cccs1 (stereo unspecified) | 2.9 | 1.1 | 1.7 | -25.4 | 3.6
NC(=O)C12NC(Cc3ccccc31)c1ccccc12 (stereo unspecified) | 1.7 | · | · | -15.8 | ·
Cc1cc2cc3c(cc2nc1SCC(=O)OC(C)C)OCO3 | 4.1 | 0.7 | 23.6* | 4.5 | -7.6
CC1(c2nnnn2-c2ccc3c(c2)OCCO3)CCC(=O)N1Cc1ccc(F)cc1 (stereo unspecified) | -0.1 | 0.9 | 12.3 | -14.1 | -1.4
Cc1cc(C)nc(NCCCc2ccccc2)n1 | 2.7 | -0.4 | 9.4 | 7.9 | -7.6
SMILES | TAAR1 ag | M4 ag | CHRM4 PAM | TAAR1 antagonist | M4 antag
CC(C)OC(=O)/C(=C\c1ccc2c(c1)c1ccccc1n2C)NC(=O)c1ccccc1 | 4.1 | 7.2 | -9.3 | 49.5* | 6.1
C=CC[C@H](CC(=O)N(CCO)Cc1ccccc1)C(=O)NC[C@H](OC(=O)[C@@H](CC=C)Cc1ccc(F)cc1)c1ccccc1 | 27.6 | 21.4 | -14.4 | 90.3* | 30.2*
CCOC(=O)[C@]12CCCC=C1N(Cc1ccco1)C(=O)[C@H](CC(=O)N1CCN(C(=O)c3ccco3)CC1)C2 | -0.3 | -2.2 | 23.7* | -32.6 | -2.7
O=C(CCN1CCN(Cc2ccccc2)CC1)Nc1ccc(OCc2ccccc2)cc1 | 19.1 | 20.1 | -29.6 | -8.5 | 54.5*
COc1ccccc1/C=C/CN1CCCC(CCC(=O)NCc2ccc(F)c(F)c2)C1 (stereo unspecified) | 4.4 | 2.7 | -12.7 | -4.5 | -6.0
O=C(N/N=C/c1ccco1)c1cccc([N+](=O)[O-])c1 | -1.2 | 1.4 | 27.6* | 42.4 | 0.6
COc1ccc(-c2cc(C(N)=O)nc(N3CCCCCC3)n2)cc1 | 8.8 | -0.8 | 27.8* | -13.9 | -5.0
C[C@@H]1CN([C@@H](C)CO)S(=O)(=O)c2ccc(-c3ccc(C#N)cc3)cc2O[C@@H]1CN(C)Cc1ccccn1 | 12.0 | 17.2 | -12.0 | 55.8* | 6.4
COc1ccccc1CCC(=O)NNC(=O)Cn1nc(C)cc1C | 1.4 | 0.9 | 1.6 | 1.1 | -6.4
CCCCNc1cc(C)nc(NCc2ccccc2)n1 | · | 23.2 | -6.1 | · | 32.6*
CCc1nnc(NC(=O)CSc2nc3ccccc3o2)s1 | 1.8 | 1.4 | 8.2 | 15.1 | -7.8
CC1(C)C(=O)Nc2ccccc2N1C(=O)COC(=O)c1cc(Cl)cc(Cl)c1 | 17.9 | 9.4 | -7.1 | 45.1 | 8.2
CCOc1ccccc1NC(=O)COC(=O)c1ccc(S(=O)(=O)N2CCCC2)cc1 | 12.4 | 4.4 | 4.0 | 58.9* | 0.0
O=C(C(=O)N1CCN(S(=O)(=O)c2ccc(C(F)(F)F)cc2)CC1)c1cccc(C(F)(F)F)c1 | -1.7 | · | · | -10.2 | ·
COc1ccc(C2Nc3cc(OC)ccc3-n3cccc32)cc1 (stereo unspecified) | -3.0 | 2.0 | 17.4* | -38.8 | -19.1
O=C(N[C@H](C(=O)N1CCC[C@H]1C(=O)NC1CCCC1)c1ccccc1)c1ccc(Cl)c(Cl)c1 | -2.7 | · | · | 0.0 | ·
CC(=O)OCCCNc1cc(Sc2ccc(Cl)cc2)c2nonc2c1[N+](=O)[O-] | 2.5 | 0.7 | 22.4* | -11.0 | 16.7
CC(C)c1nnc(NC(=O)C2c3ccccc3Oc3ccccc32)s1 | 42.4* | 4.4 | -5.7 | -2.0 | -0.1
CC(C)CC1C(=O)N(Cc2cn(CCC3OCCCO3)nn2)CCS(=O)(=O)N1Cc1ccc(-c2ccc(F)cc2)cc1 (stereo unspecified) | 2.0 | 5.1 | 0.5 | 25.8 | -12.1
O=C(NCc1ccc(F)cc1F)[C@@H]1CCCN1C(=O)[C@@H]1CCCN1C(=O)c1cccc2ccccc12 | 2.7 | 5.7 | 1.7 | -20.2 | -12.4
